Assays:
[1] = target: T1, Estrogen receptor (Homo sapiens, UniProt P03372); experiment: Binding affinity to ERalpha assessed as inhibition of steroid receptor coactivator 2 interaction by fluorescence polarization assay
T1 sequence (P03372 whole entry): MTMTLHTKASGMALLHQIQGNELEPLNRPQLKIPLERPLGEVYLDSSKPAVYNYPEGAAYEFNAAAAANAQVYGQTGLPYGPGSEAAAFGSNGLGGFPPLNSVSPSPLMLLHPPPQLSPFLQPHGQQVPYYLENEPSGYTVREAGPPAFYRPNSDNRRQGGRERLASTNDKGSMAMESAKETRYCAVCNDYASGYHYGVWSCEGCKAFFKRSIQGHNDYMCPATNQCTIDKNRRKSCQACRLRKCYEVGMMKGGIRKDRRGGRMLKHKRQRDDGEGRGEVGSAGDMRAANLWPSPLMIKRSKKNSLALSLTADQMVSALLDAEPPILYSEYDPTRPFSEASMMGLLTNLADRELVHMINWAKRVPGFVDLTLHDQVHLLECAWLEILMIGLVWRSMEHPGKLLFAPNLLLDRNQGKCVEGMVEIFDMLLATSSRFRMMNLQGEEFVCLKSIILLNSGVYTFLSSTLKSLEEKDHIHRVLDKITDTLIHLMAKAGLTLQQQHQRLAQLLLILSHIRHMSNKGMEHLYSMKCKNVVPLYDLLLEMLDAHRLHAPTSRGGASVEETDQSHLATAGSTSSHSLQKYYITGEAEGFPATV

[2] = target: T2, Estrogen receptor beta (Homo sapiens, UniProt Q92731); experiment: Binding affinity to ERbeta assessed as inhibition of fluorescein-labeled nuclear receptor domain of steroid receptor coactivator 3 by TR-FRET assay
[3] = target: T1, Estrogen receptor; experiment: Antagonist activity at ERalpha in human HEC1 cells assessed as inhibition of estrogen-induced transcriptional activity after 24 hrs by reporter gene assay; type: functional, cell-based, HEC-1
Procedure, shortened: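 HEC-1 cells, which lack endogenous ER, were lipofectin-transfected with full-length ERα vector, 2ERE-luciferase reporter and pCMV β-gal as internal control. After 6 h the medium was changed to 5% charcoal-dextran-treated calf serum with ligands.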

[4] = target: T1, Estrogen receptor; experiment: Binding affinity to ERalpha assessed as inhibition of fluorescein-labeled nuclear receptor domain of steroid receptor coactivator 3 by TR-FRET assay
Procedure, shortened: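 Fluorescein-SRC-3-NRD (50 nM) was then added for 1 h at room temperature in the dark. Buffer: 20 mM Tris pH 7.5, 0.01% NP40, 50 mM NaCl. SRC-1 Box II peptide served as positive control.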

[5] = target: T2, Estrogen receptor beta; experiment: Antagonist activity at ERbeta in human HEC1 cells assessed as inhibition of estrogen-induced transcriptional activity after 24 hrs by reporter gene assay; type: functional, cell-based, HEC-1
[6] = target: T1, Estrogen receptor; experiment: Binding affinity to ERalpha assessed as inhibition of steroid receptor coactivator interaction in african green monkey COS7 cells by mammalian 2 hybrid assay; type: cell-based, COS-7
[7] = Cytotoxicity against human HEC1 cells assessed as decrease in viable cell count at 20 uM; type: cell-based; settings: hec-1, 20 µM

T2 sequence (Q92731 whole entry, the tested form may be a part): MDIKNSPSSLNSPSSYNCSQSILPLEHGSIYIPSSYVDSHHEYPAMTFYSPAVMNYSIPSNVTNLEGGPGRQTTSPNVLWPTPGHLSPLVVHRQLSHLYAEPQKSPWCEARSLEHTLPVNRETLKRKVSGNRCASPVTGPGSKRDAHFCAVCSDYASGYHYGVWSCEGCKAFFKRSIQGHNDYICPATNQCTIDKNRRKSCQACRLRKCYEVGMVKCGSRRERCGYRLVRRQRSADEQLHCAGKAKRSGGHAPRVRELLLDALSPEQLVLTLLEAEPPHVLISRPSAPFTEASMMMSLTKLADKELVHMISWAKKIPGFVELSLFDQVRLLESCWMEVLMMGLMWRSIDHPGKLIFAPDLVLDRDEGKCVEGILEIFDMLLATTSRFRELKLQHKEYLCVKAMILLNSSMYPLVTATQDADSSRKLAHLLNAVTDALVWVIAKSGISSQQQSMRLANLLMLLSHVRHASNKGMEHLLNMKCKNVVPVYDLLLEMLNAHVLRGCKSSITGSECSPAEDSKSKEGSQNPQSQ

| Compound | Ki [1] [µM] | Ki [2] [µM] | IC50 [3] [µM] | Ki [4] [µM] | IC50 [5] [µM] | IC50 [6] [µM] | Activity [7] |
| --- | --- | --- | --- | --- | --- | --- | --- |
| c1ccc(CCc2cc(NCc3ccccc3)nc(NCc3ccccc3)n2)cc1 | 49 | > 1000 | > 1000 | > 1000 | – | – | – |
| CC(C)CCc1cc(NCC(C)C)nc(NCC(C)C)n1 | – | > 1000 | – | – | > 1000 | – | – |
| CC(C)(C)OC(=O)N(Cc1cccc2ccccc12)c1cc(CCc2ccccc2)nc(NCc2cccc3ccccc23)n1 | – | > 1000 | > 1000 | > 1000 | – | – | – |
| N=C(N)N/N=C/C1=C(Cl)c2ccccc2CC1 | – | – | – | – | – | 5.5 | – |
| CC(C)CCc1nc(NCc2cccc3ccccc23)cc(NCC(C)C)n1 | – | > 1000 | > 1000 | > 1000 | – | – | – |
| CC(C)CNc1cc(/C=C/c2ccccc2)nc(NCc2ccccc2)n1 | – | > 1000 | 12 | > 1000 | – | – | Active |
| CC(C)CCc1cc(NCc2cccc3ccccc23)nc(NCc2cccc3ccccc23)n1 | – | > 1000 | > 1000 | > 1000 | – | – | – |
| c1ccc(CCc2cc(CCc3ccccc3)nc(NCc3cccc4ccccc34)n2)cc1 | – | > 1000 | > 1000 | > 1000 | – | – | – |
| CC(C)CNc1cc(NCC(C)C)nc(NCC(C)C)n1 | – | 299 | – | – | – | – | Active |
| C(=C\c1cc(OCc2ccccc2)nc(OCc2ccccc2)n1)/c1ccccc1 | – | > 1000 | > 1000 | > 1000 | – | – | – |
| c1ccc(COc2cc(OCc3ccccc3)nc(OCc3ccccc3)n2)cc1 | – | > 1000 | > 1000 | > 1000 | – | – | – |
| c1ccc(CCc2cc(NCc3cccc4ccccc34)nc(NCc3ccccc3)n2)cc1 | – | > 1000 | > 1000 | > 1000 | – | – | – |
| c1ccc2c(CCc3cc(NCc4cccc5ccccc45)nc(NCc4cccc5ccccc45)n3)cccc2c1 | – | > 1000 | > 1000 | > 1000 | – | – | – |
| c1ccc(CSc2cc(SCc3ccccc3)nc(SCc3ccccc3)n2)cc1 | – | > 1000 | > 1000 | > 1000 | – | – | – |
| CC(C)CCc1cc(NCc2cccc3ccccc23)nc(NCc2ccccc2)n1 | – | > 1000 | > 1000 | > 1000 | – | – | – |
| CC(C)CNc1nc(/C=C/c2ccccc2)cc(/C=C/c2ccccc2)n1 | – | > 1000 | > 1000 | > 1000 | – | – | – |
| CC(C)CCc1cc(NCc2ccccc2)nc(NCc2cccc3ccccc23)n1 | – | > 1000 | > 1000 | > 1000 | – | – | – |
| C(=C\c1cc(/C=C/c2ccccc2)nc(NCc2ccccc2)n1)/c1ccccc1 | – | > 1000 | > 1000 | > 1000 | – | – | – |
| CC(C)CNc1cc(/C=C/c2ccccc2)nc(NCc2cccc3ccccc23)n1 | – | > 1000 | > 1000 | > 1000 | – | – | – |

The next lines start with results.

| Ki [1] [µM] | Ki [2] [µM] | IC50 [3] [µM] | Ki [4] [µM] | IC50 [5] [µM] | Compound | IC50 [6] [µM] | Activity [7] |
| --- | --- | --- | --- | --- | --- | --- | --- |
| – | > 1000 | 6.9 | > 1000 | – | CC(C)CCc1cc(NCC(C)C)nc(OCC(C)C)n1 | – | Active |
| – | > 1000 | > 1000 | > 1000 | – | CC(C)CCc1cc(CCC(C)C)nc(NCc2ccccc2)n1 | – | – |
| – | > 1000 | > 1000 | > 1000 | – | CC(C)CNc1nc(CCc2cccc3ccccc23)cc(N(CC(C)C)C(=O)OC(C)(C)C)n1 | – | – |
| – | > 1000 | > 1000 | > 1000 | – | CC(C)COc1cc(OCC(C)C)nc(OCC(C)C)n1 | – | – |
| – | > 1000 | 9.5 | – | > 1000 | CC(C)CNc1cc(NCc2ccccc2)nc(NCC(C)C)n1 | – | – |
| – | > 1000 | > 1000 | > 1000 | – | CC(C)CCc1cc(OCc2ccccc2)nc(OCc2ccccc2)n1 | – | – |
| – | > 1000 | 1.8 | 7.9 | – | CC(C)CCc1cc(NCC(C)C)nc(NCc2ccccc2)n1 | – | Active |
| – | > 1000 | 2.1 | 5.8 | > 1000 | CC(C)CNc1cc(CCc2ccccc2)nc(NCC(C)C)n1 | – | Active |
| – | > 1000 | > 1000 | > 1000 | – | CC(C)CNc1nc(CCc2ccccc2)cc(CCc2ccccc2)n1 | – | – |
| – | > 1000 | > 1000 | > 1000 | – | CC(C)CNc1cc(CCc2ccccc2)nc(NCc2cccc3ccccc23)n1 | – | – |
| – | > 1000 | > 1000 | > 1000 | – | CC(C)COc1cc(CCc2ccccc2)nc(OCC(C)C)n1 | – | – |
| – | > 1000 | > 1000 | > 1000 | – | CC(C)COc1cc(/C=C/c2ccccc2)nc(OCC(C)C)n1 | – | – |
| – | > 1000 | > 1000 | > 1000 | – | c1ccc(CCc2cc(OCc3ccccc3)nc(OCc3ccccc3)n2)cc1 | – | – |

Source: ChEMBL document CHEMBL1140106, “Blocking estrogen signaling after the hormone: pyrimidine-core inhibitors of estrogen receptor-coactivator binding” (J Med Chem, 2008)
